This passage reports IC50, Activity and ΔTm results from ChEMBL document CHEMBL4414562, “Discovery of the First in Vivo Active Inhibitors of the Soluble Epoxide Hydrolase Phosphatase Domain” (J Med Chem, 2019).

What is called IC50 is the point on the concentration scale where inhibition reaches its midpoint. Usually ΔTm stands for the shift of the melting midpoint relative to a reference.

The nature of assay [1]: Inhibition of hexa-His-tagged human soluble epoxide hydrolase N-terminal phosphatase domain expressed in Escherichia coli BL21(DE3) pre-incubated for 30 mins before FDP substrate addition by fluorescence based assay.
Assay [2] addresses T1, Bifunctional epoxide hydrolase 2 (Homo sapiens, UniProt P34913).
T1 sequence (P34913 whole entry): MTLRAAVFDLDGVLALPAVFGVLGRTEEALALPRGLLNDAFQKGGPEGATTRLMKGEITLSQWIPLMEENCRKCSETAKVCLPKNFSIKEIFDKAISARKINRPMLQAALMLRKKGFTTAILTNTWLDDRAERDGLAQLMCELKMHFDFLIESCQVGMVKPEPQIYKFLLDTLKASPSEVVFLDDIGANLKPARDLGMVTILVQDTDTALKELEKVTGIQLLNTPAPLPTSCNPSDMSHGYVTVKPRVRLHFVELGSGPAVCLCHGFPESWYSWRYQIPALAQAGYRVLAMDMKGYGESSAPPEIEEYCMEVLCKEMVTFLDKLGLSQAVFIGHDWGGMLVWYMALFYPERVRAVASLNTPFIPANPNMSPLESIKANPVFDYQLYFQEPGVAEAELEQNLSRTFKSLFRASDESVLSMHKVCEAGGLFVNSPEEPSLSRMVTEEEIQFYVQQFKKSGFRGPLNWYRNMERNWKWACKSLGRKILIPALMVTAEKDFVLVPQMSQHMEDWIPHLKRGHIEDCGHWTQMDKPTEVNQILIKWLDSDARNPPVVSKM
As to the kind of experiment: Inhibition of hexa-His-tagged human soluble epoxide hydrolase C-terminal hydrolase domain expressed in Escherichia coli BL21(DE3) pre-incubated for 30 mins before PHOME substrate addition by fluorescence based assay.

The target in assay [3] is T1, Bifunctional epoxide hydrolase 2. In words: Inhibition of hydrolase activity of full length human soluble epoxide hydrolase pre-incubated for 30 mins before PHOME substrate addition by fluorescence based assay. Put shortly: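 Hydrolase assay with 0.1 μM full-length enzyme in Bis-Tris pH 7 containing 0.1 mg/mL BSA and 0.01% Triton X-100. Reaction started with PHOME (50 μM final). Triplicates.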

For assay [4] the target is unchanged. As to the kind of experiment: Inhibition of phosphatase activity of full length human soluble epoxide hydrolase pre-incubated for 30 mins before FDP substrate addition by fluorescence based assay.
The species named for assay [5] is Homo sapiens. In words: Induction of stabilization of hexa-His-tagged human soluble epoxide hydrolase N-terminal phosphatase domain expressed in Escherichia coli BL21(DE3) at 50 uM by differential scanning fluorimetry.
For assay [6], the target named is T2, Bifunctional epoxide hydrolase 2 (Homo sapiens) (UniProt P34913).
T2 sequence (whole entry): T1 sequence (P34913 whole entry)
As to the kind of experiment: Induction of stabilization of hexa-His-tagged human soluble epoxide hydrolase C-terminal hydrolase domain expressed in Escherichia coli BL21(DE3) at 50 uM by differential scanning fluorimetry.

Assay [7] is filed under the species Homo sapiens.

Calls of active or inactive are those of the source. The calls are words filed in the database; no cut-off is given here.

For `O=C(O)CCCc1nc(-c2ccc(Cl)c(Cl)c2)c(-c2cccc(F)c2)o1`, the IC50 in assay [1] was found to be 120 nM.
In the case of `O=C(O)CCCc1nc(-c2ccc(Cl)c(Cl)c2)c(-c2cccc(Cl)c2)o1`, the IC50 in assay [1] worked out at 230 nM.
`O=C(O)CCc1nc(-c2ccc(C(F)(F)F)cc2)c(-c2ccccc2)o1`: in assay [1], the IC50 was 33000 nM.
Compound `COc1ccc(-c2nc(CCC(=O)O)oc2-c2ccccc2)cc1` showed a half-inhibitory concentration (IC50) in assay [1] of 18000 nM.
With `O=c1c2ccccc2[se]n1-c1ccccc1` [EBSELEN], the IC50 amounted to 110 nM in assay [2], 290 nM in assay [1], 300 nM in assay [3] and 420 nM in assay [4].
In turn, `COc1cccc(-c2oc(CCCC(=O)O)nc2-c2ccc(Cl)c(Cl)c2)c1` came in with an IC50 in assay [1] of 310 nM.
In assay [1], `O=C(O)CCCc1nc(-c2ccc(Cl)c(Cl)c2)c(-c2ccncc2)o1` yielded an IC50 of 20000 nM.
Compound `O=C(O)/C=C/c1nc(-c2ccc(Cl)c(Cl)c2)c(-c2ccccc2)o1` registered an IC50 in assay [1] of 510 nM.
Regarding `O=C(O)CCCc1nc(-c2ccc(Cl)c(Cl)c2)c(-c2cccc(C(F)(F)F)c2)o1`, the IC50 in assay [1] was 410 nM.
With `C#Cc1cccc(-c2oc(CCCC(=O)O)nc2-c2ccc(Cl)c(Cl)c2)c1`, in assay [1], the IC50 turned out to be 140 nM.
In turn, `O=C(O)CCc1nc(-c2ccc(Cl)cc2Cl)c(-c2ccccc2)o1` displayed an IC50 in assay [1] of 17000 nM.
In assay [1], `O=C(O)CCc1nc(-c2cc(Cl)cc(Cl)c2)c(-c2ccccc2)o1` returned an IC50 of 9000 nM.
Compound `O=C(O)CCCc1nc(-c2ccc(Cl)c(Cl)c2)c(Br)o1` displayed an IC50 in assay [1] of 3000 nM.
On to `O=C(Nc1ccc(I)cc1)NC1CCCCC1`, for which the outcome in the assay listed under Homo sapiens [5] was inactive. Besides, the result in assay [6] was Active.
`N#Cc1cccc(-c2oc(CCCC(=O)O)nc2-c2ccc(Cl)c(Cl)c2)c1` came in with an IC50 in assay [1] of 120 nM.
`N#Cc1ccc(-c2nc(CCC(=O)O)oc2-c2ccccc2)cc1` returned an IC50 in assay [1] of 44000 nM.
Turning to `O=C(O)CCc1nc(-c2cccc(F)c2)c(-c2ccccc2)o1`, the IC50 in assay [1] is 7000 nM.
Same read-out and setting: in the case of `O=C(O)c1ccc(-c2nc(-c3ccc(Cl)c(Cl)c3)c(-c3ccccc3)o2)cc1` it was 12000 nM; in that of `N#Cc1cccc(-c2nc(CCC(=O)O)oc2-c2ccccc2)c1`, 10000 nM.
For the compound `CC(=O)N[C@@H](CSC/C=C(\C)CC/C=C(\C)CCC=C(C)C)C(=O)O`, the ΔTm in the assay filed under Homo sapiens [7] is 3.4 °C. The IC50 in assay [2] was more than 300000 nM; in assay [1], 550 nM; in assay [3] it was more than 300000 nM; in assay [4] it was 2040 nM.
`O=C(O)c1ccccc1-c1nc(-c2ccc(Cl)c(Cl)c2)c(-c2ccccc2)o1`: in assay [1], 15000 nM corresponded to half-maximal inhibition (IC50).
As for `O=C(O)CCc1nc(-c2ccc(F)cc2)c(-c2ccccc2)o1`, the midpoint of inhibition in assay [1], the IC50, lay at 9000 nM.
Still for that read-out and setting: in the case of `O=C(O)CCc1nc(-c2ccc(Cl)c(Cl)c2)c(-c2ccccc2)o1` it was 120 nM.
In assay [1], `O=C(O)CCCc1nc(-c2ccc(Cl)c(Cl)c2)co1` came in with an IC50 of more than 50000 nM.
In turn, `O=C(O)c1cccc(-c2nc(-c3ccc(Cl)c(Cl)c3)c(-c3ccccc3)o2)c1` yielded an IC50 in assay [1] of 150 nM.
The same measure, in the same setting: then `O=C(O)CCCc1nc(-c2ccc(Cl)c(Cl)c2)c(-c2cccnc2)o1`, with 4000 nM; and `O=C(O)CCc1nc(-c2ccc(Cl)c(C(F)(F)F)c2)c(-c2ccccc2)o1`, with 2000 nM; and `O=C(O)CCCc1nc(-c2ccc(Cl)c(Cl)c2)c(-c2cc(F)ccc2F)o1`, with 280 nM.
In turn, `O=C(O)CCCc1nc(-c2ccc(Cl)c(Cl)c2)c(-c2ccccc2F)o1` registered an IC50 in assay [1] of 310 nM.
As to `Cc1cccc(-c2oc(CCCC(=O)O)nc2-c2ccc(Cl)c(Cl)c2)c1`, in assay [1], the IC50 turned out to be 310 nM.
`O=C(O)CCc1nc(-c2ccc(Cl)cc2)c(-c2ccccc2)o1`: the IC50 in assay [1] amounted to 3000 nM.
Same read-out and setting: then `O=C(O)CCc1nc(-c2ccccc2F)c(-c2ccccc2)o1`, with 40000 nM; and `O=C(O)CCc1nc(-c2ccccc2Cl)c(-c2ccccc2)o1`, with 33000 nM.
